In data set [1] the target is T1, Gamma-secretase (Homo sapiens) (UniProt Q96BI3+Q9NZ42+Q8WW43+P49768+Q92542+P49810). The experiment in a line: Modulation of gamma-secretase activity in human H4 cells expressing APP695 assessed as increase in amyloid beta38 production at 100 uM after 20 to 24 hrs by liquid phase electrochemiluminescence assay. The class given is cell-based. The method, boiled down: (§1)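 Aβ-lowering assay in H4 APPΔ9 cells. Secreted Aβ isoforms (Aβ38, Aβ40, Aβ42) were quantified by liquid phase electrochemiluminescence (LPECL). Dose-response testing was capped at 100 μM to avoid micelle formation by the amphiphilic acids. EC50 values were derived from the curves, and the response at 100 μM was reported where EC50 could not be determined.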

For data set [2], the target named is T1, Gamma-secretase (Homo sapiens). The data set is described as follows: Modulation of gamma-secretase activity in human H4 cells expressing APP695 assessed as increase in amyloid beta40 production at 100 uM after 20 to 24 hrs by liquid phase electrochemiluminescence assay. The class given is cell-based. The method, boiled down: as §1
Data set [3] deals with Gamma-secretase. The experiment in a line: Modulation of gamma-secretase activity in human H4 cells expressing APP695 assessed as increase in amyloid beta42 production after 20 to 24 hrs by liquid phase electrochemiluminescence assay. The class given is cell-based. In short, it runs like this:
as §1

The test system of data set [4] is H4. The experiment in a line: Cytotoxicity against human H4 cells assessed as cell viability at 80 uM by MTS assay. The class given is cell-based. Particulars: h4, 80 µM. The method, boiled down:
(§2)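 Viability of H4 APPΔ9 cells was read by a colorimetric cell proliferation assay based on bioreduction of MTS (Owen's reagent) to formazan.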
In general terms: Formazan colour is commonly taken as a measure of viable cells.

In data set [5] the test system is H4. The experiment in a line: Cytotoxicity against human H4 cells assessed as cell viability at 160 uM by MTS assay. The class given is cell-based. Particulars: h4, 160 µM. The method, boiled down: as §2
Data set [6] concerns H4. The data set is described as follows: Cytotoxicity against human H4 cells assessed as cell viability by MTS assay. The data set is classed as cell-based. In short, it runs like this: as §2
The target of data set [7] is Gamma-secretase. The data set is described as follows: Modulation of gamma-secretase activity in human H4 cells expressing APP695 assessed as increase in amyloid beta38 production after 20 to 24 hrs by liquid phase electrochemiluminescence assay. The data set is classed as cell-based. The method, boiled down: as §1
For data set [8], the target named is Gamma-secretase. The experiment in a line: Modulation of gamma-secretase activity in human H4 cells expressing APP695 assessed as increase in amyloid beta40 production after 20 to 24 hrs by liquid phase electrochemiluminescence assay. The data set is classed as cell-based. The method, boiled down: as §1
In data set [9] the test system is H4. The data set is described as follows: Cytotoxicity against human H4 cells assessed as cell viability at 20 uM by MTS assay. The data set is classed as cell-based. Conditions: h4, 20 µM. In short, it runs like this: as §2
The subject of another data set is Mus musculus. The data set is described as follows: Antialzheimer activity in APP Swedish mutant transgenic C57/BLg mouse assessed as change in amyloid beta42 level in brain at 10 mg/kg, po after 5 hrs. The class given is functional, organism-based. Further details: dose 10 mg/kg.
Data set [10] can be described thus: Ratio of AUC in brain to AUC in plasma in APP Swedish mutant transgenic C57/BLg mouse at 10 mg/kg, po after 5 hrs. Conditions: in vivo.
Data set [11] can be described thus: Ratio of AUC in plasma to AUC in cerebrospinal fluid in rat. The data set is classed as ADME, CSF/Plasma. Particulars: in vivo.

Calls of active or inactive are those of the source. No cut-off for these calls is given here. Where only a bound is given, the exact number is not on record here.

For orientation: EC50 means the concentration that produces a half-maximal response. In the case of `CCCCCCCCn1c2ccc(Cl)cc2c2ccc(C(C)CO)cc21` (configuration not stated), the outcome in data set [1] and in data set [2] was inactive. Besides, the EC50 at Gamma-secretase [3] turned out to be 21 µM. The Activity entry with H4 [4] is “Toxic”.

A word on the IC50: it is the concentration at which inhibition is half-maximal. For `CCCCCCCCn1c2ccccc2c2ccc(OCC(N)=O)cc21`, the outcome in [1] and in data set [2] was inactive. For the same molecule, the IC50 on Gamma-secretase [3] came out at 104 µM. In addition, in the data set on H4 [5], the Activity result is recorded as “Toxic”.

Take `CCCCCCCCn1c2ccccc2c2ccc(OCC(=O)OCC(C)C)cc21`: the result in data set [1] and in [2] was inactive. Moreover, the IC50 on Gamma-secretase [3] is above 80 µM. Further, in the data set with H4 [6], the Activity entry is on record as “Non-toxic”.

For the molecule `CCCCCCCCn1c2ccccc2c2ccc(OCCN)cc21`, the IC50 at Gamma-secretase [7] and at Gamma-secretase [8] was above 80 µM in each case. Moreover, the concentration giving a half-maximal response (EC50) at Gamma-secretase [3] is above 80 µM. Further, the Activity result in the data set on H4 [6] is “Non-toxic”.

In the case of `CCCCCCCCn1c2ccccc2c2ccc(O)cc21`, the result in data set [1] and in [2] was inactive. Moreover, at Gamma-secretase [3], the IC50 is above 80 µM.

Turning to `CCCCCCCCn1c2ccc(Cl)cc2c2ccc(C(C)C(=O)O)cc21` (configuration not stated), the IC50 at Gamma-secretase [7] is 100 µM; at Gamma-secretase [8] it was above 40 µM; at Gamma-secretase [3], 6.9 µM.

For the molecule `CCCCCCCCn1c2ccccc2c2ccc(OCC(=O)O)cc21`, the EC50 at Gamma-secretase [7] is 24 µM. At Gamma-secretase [3], the IC50 stood at 19 µM.

Turning to `CCCCCCCCn1c2ccccc2c2ccc(OCC(=O)OC(C)C)cc21`, the outcome in data set [1] and in data set [2] was inactive. The EC50 at Gamma-secretase [3] was found to be 49 µM.

On to `CCCCCCCCn1c2ccccc2c2ccc(OCCO)cc21`, for which the result in data set [1] and in data set [2] was inactive. Besides, the IC50 on Gamma-secretase [3] was above 40 µM. The Activity entry with H4 [6] is listed as “Non-toxic”.

Consider `CCCCCCCCn1c2ccccc2c2ccc(OCCN(C(=O)C(F)(F)F)C(=O)C(F)(F)F)cc21`, for which the result in data set [1] and in [2] was inactive. Moreover, on Gamma-secretase [3], the IC50 was above 80 µM. Moreover, in the data set with H4 [6], the Activity entry is “Non-toxic”.

For the molecule `CCCCCCCCn1c2ccccc2c2ccc(OCCN(C)C)cc21`, the outcome in data set [1] and in data set [2] was inactive. The EC50 at Gamma-secretase [3] was above 10 µM. For the same molecule, the Activity result in the data set on H4 [9] is recorded as “Toxic”.

Consider `CCCCCCCCn1c2ccccc2c2cc(C=O)c(OCC(=O)OC)cc21`, for which the result in data set [1] and in [2] was inactive. For the same molecule, on Gamma-secretase [3], the IC50 worked out at 89 µM. Further, in the data set on H4 [6], the Activity entry is recorded as “Non-toxic”.

Take `CCCCCCCCn1c2ccc(Cl)cc2c2ccc(C(C)C(=O)OCC)cc21` (configuration not stated): the result in [1] and in data set [2] was inactive. For the same molecule, the EC50 on Gamma-secretase [3] stood at 21 µM.

Consider `CCCCCCCCn1c2ccccc2c2ccc(OCc3nn[nH]n3)cc21`, for which the IC50 on Gamma-secretase [7] was found to be 165 µM; at Gamma-secretase [8] it was 102 µM; at Gamma-secretase [3] it was 113 µM.

On to `CCCCCCCCn1c2ccc(Cl)cc2c2ccc(C(C)C(=O)OCc3ccccc3)cc21` (configuration not stated), for which the result in data set [1] and in [2] was inactive. Further, on Gamma-secretase [3], the IC50 was above 80 µM. Besides, in the data set with H4 [6], the Activity entry is recorded as “Non-toxic”.

As to `CCCCCCCCn1c2ccc(Cl)cc2c2ccc(CC)cc21`, the result in [1] and in data set [2] was inactive. At Gamma-secretase [3], the EC50 came out at 50 µM.

Take `CCCCCCCCn1c2ccc(Cl)cc2c2ccc(C(C)C(=O)NS(C)(=O)=O)cc21` (configuration not stated): the outcome in [1] and in data set [2] was inactive. In addition, at Gamma-secretase [3], the EC50 is 32 µM.

Turning to `CCCCCCCCn1c2ccccc2c2ccc(OCCC(=O)O)cc21`, the EC50 at Gamma-secretase [7] is above 80 µM. Also, the IC50 on Gamma-secretase [8] and at Gamma-secretase [3] was above 80 µM throughout. For the same molecule, in the data set on H4 [6], the Activity result is “Non-toxic”.

Take `CCCCCCCCn1c2ccccc2c2ccc(OCCS(=O)(=O)O)cc21`: the result in [1] and in [2] was inactive. Moreover, at Gamma-secretase [3], the IC50 was above 80 µM.

As to `CCCCCCCCn1c2ccccc2c2ccc(OC3=C(O)COC3=O)cc21`, the EC50 on Gamma-secretase [7] worked out at 21 µM. The values for the IC50 at Gamma-secretase [8] and on Gamma-secretase [3] were above 80 µM and 37 µM, respectively. For the same molecule, in the data set on H4 [6], the Activity result is “Non-toxic”.

For `CCCCCCCCn1c2ccccc2c2ccc(OC3=C(O)C(Cc4ccccc4)N(Cc4ccc5c(c4)OCO5)C3=O)cc21` (configuration not stated), the IC50 on Gamma-secretase [7] worked out at 31 µM; at Gamma-secretase [8], 32 µM; at Gamma-secretase [3], 24 µM. Moreover, in the data set on H4 [4], the Activity entry is reported as “Toxic”.

Turning to `CCCCCCCCCCn1c2ccc(Cl)cc2c2ccc(C(C)C(=O)O)cc21` (configuration not stated), in the data set with Mus musculus, the result was inactive. Also, the “Ratio AUC” value in [10] is below 0.1.

On to `CCCCCCCCn1c2ccccc2c2ccc(OCCP(=O)(OCC)OCC)cc21`, for which the result in data set [1] and in [2] was inactive. The EC50 at Gamma-secretase [3] was determined as 13 µM. In the data set on H4 [4], the Activity entry is reported as “Toxic”.

As for `CCCCCCCCn1c2ccccc2c2ccc(OC3=C(O)CNC3=O)cc21`, the EC50 at Gamma-secretase [7] turned out to be 8 µM. The IC50 on Gamma-secretase [8] came to 72 µM; at Gamma-secretase [3] it was 28 µM. For the same molecule, the Activity result in the data set with H4 [6] is reported as “Non-toxic”.

As to `CCCCCCCCn1c2ccccc2c2cc(C=O)c(OCC(=O)O)cc21`, the result in data set [1] and in data set [2] was inactive. Also, the IC50 at Gamma-secretase [3] worked out at 32 µM. In addition, the Activity result with H4 [4] is “Toxic”.

For `CCCCCCCCn1c2ccccc2c2ccc(Oc3ccccc3C(=O)O)cc21`, at Gamma-secretase [7], the EC50 is 23 µM. In addition, the values for the IC50 on Gamma-secretase [8] and on Gamma-secretase [3] were above 80 µM and 38 µM, respectively. Also, the Activity result with H4 [6] is recorded as “Non-toxic”.

Turning to `CCCCCCCCn1c2ccccc2c2cc(CO)c(OCCO)cc21`, the outcome in [1] and in data set [2] was inactive. The IC50 on Gamma-secretase [3] came to 80 µM.

In the case of `CCCCCCCCn1c2ccccc2c2ccc(OCC(=O)OCC)cc21`, the outcome in data set [1] and in data set [2] was inactive. Further, the IC50 at Gamma-secretase [3] turned out to be 31 µM.

For `CCCCCCCCn1c2ccccc2c2ccc(OCC(O)C(F)(F)F)cc21` (configuration not stated), the result in data set [1] and in [2] was inactive. Besides, the EC50 at Gamma-secretase [3] is 12 µM.

For the molecule `CCCCCCCCn1c2ccccc2c2cc(CCC(=O)O)c(OCC(=O)O)cc21`, the result in data set [1] and in data set [2] was inactive. In addition, the IC50 on Gamma-secretase [3] was above 80 µM.

As for `CCCCCCCCn1c2ccccc2c2ccc(OC(C)(C)C(=O)O)cc21`, the EC50 on Gamma-secretase [7] was above 40 µM. Moreover, the IC50 on Gamma-secretase [8] and on Gamma-secretase [3] was above 40 µM throughout. In the data set with H4 [4], the Activity entry is reported as “Toxic”.

On to `CCCCCCCCn1c2ccccc2c2ccc(OCC(=O)OC(C)(C)C)cc21`, for which the result in data set [1] and in data set [2] was inactive. Besides, the EC50 at Gamma-secretase [3] worked out at 19 µM. For the same molecule, in the data set with H4 [6], the Activity entry is “Non-toxic”.

For the molecule `CCCCCCCCn1c2ccc(Cl)cc2c2ccc(C(C)C(=O)OC)cc21` (configuration not stated), the outcome in [1] and in [2] was inactive. At Gamma-secretase [3], the EC50 came out at 15 µM.

In the case of `CC(C(=O)O)c1ccc(-c2ccccc2)c(F)c1` (configuration not stated) [FLURBIPROFEN], the “Ratio AUC” value in [11] was 5.31.

On to `CCCCCCCCn1c2ccccc2c2ccc(OCC(=O)OC)cc21`, for which the result in [1] and in [2] was inactive. Further, the IC50 at Gamma-secretase [3] is 27 µM. Further, in the data set with H4 [6], the Activity result is recorded as “Non-toxic”.

As to `CCCCCCCCn1c2ccccc2c2ccc(OCC#N)cc21`, the IC50 at Gamma-secretase [7] was 74 µM; on Gamma-secretase [8], 105 µM; at Gamma-secretase [3], 252 µM.

For the molecule `CCCCCCCCn1c2ccccc2c2ccc(OCCNC=O)cc21`, the result in data set [1] and in data set [2] was inactive. Moreover, the IC50 on Gamma-secretase [3] was above 80 µM. Also, in the data set on H4 [6], the Activity result is on record as “Non-toxic”.

These data come from ChEMBL document CHEMBL1811865, “NSAID-derived γ-secretase modulation requires an acidic moiety on the carbazole scaffold” (Bioorg Med Chem, 2011).
